Test results: the RNAGym collection of RNA variant scans (doi:10.1126/science.aae0568)
Fewer inactive variants are shown than the library holds.

B1: tRNA (parent)
chain: GUUCCGUUGGCGUAAUGGUAACGCGUCUCCCUCCUAAGGAGAAGACUGCGGGUUCGAGUCCCGUACGGAACG

Variants of: B1
Assay: yeast fitness relative to wild type (ratio to wild type); higher = fitter; tRNA-Arg(CCU), competitive growth, 37 C, YPD
In short: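 The tRNA-Arg(CCU) gene variants were made by chemical synthesis with a 3% per-site mutation rate at 69 sites and inserted at the native genomic locus of Saccharomyces cerevisiae. After pooling, the strains were competed in YPD at 37°C for 24 hours in six parallel replicates. Gene amplicons from the start population and each end population were read by 100-nucleotide paired-end sequencing, and Darwinian fitness relative to wild type was taken from genotype frequency changes. Genotypes needed ≥ 100 starting reads, and estimates < 0.5 were set to 0.5.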

Variant	yeast fitness
GUUCCGUUGGCGUAACGGCAACGCGUCUCCCUCCUAAGGAGAAGACUGCGGGUUCGAGUCCCGUGCGGAACG [U16C U19C A65G]	1.05
GUUCCGUUGGCGUAAUGGUAACGGGUCUCCCUCCUAAGGAGAGGACAGCGGGAUCGAGUCCCGUACGCAACG [C24G A43G U47A U53A G68C]	≤ 0.5
GUUCCGUUGGCGUAAUGGUAACGGGUCUCACUCCUAAGGAGAAGAUUGCGGCUUCGAGUCCCGUACGGAACG [C24G C30A C46U G52C]	≤ 0.5
GUUCCGUUGACGUAAUGGUAACGCGUGUCCCUCCUAAGGAGAAGACUGCGGGUUCGAGUCCCGUACGGAACG [G10A C27G]	0.551
GUUCCGUUGGCGUAAUGGAAACGCGUCUCCCUCCUAAGGAGAAGACUACAGGUUCGAGUCCACUACGGAACG [U19A G48A G50A C62A G63C]	0.591
GUUCGGUUGGCGCAAUGGUAACGUGUCUCCCUCCUAAGGAGAAGACUGUGGGUUCGAGUCCCGUACGGAGCG [C5G U13C C24U C49U A70G]	≤ 0.5
GUUCCGUUGGCGUAAUGGUAACGCGUCUGCCUCCUAAGGAGAAGACUGCAGGUUCGAGUCCCGUUCGGAACG [C29G G50A A65U]	≤ 0.5
GUUCCGCUGGCAUAAUGGUAACGUGUCUCCCUCCUAAGGAGAAGACUGCGGGUUCGAGUCCCGUACGGAACG [U7C G12A C24U]	≤ 0.5
GCUCCGUUGGCGUAAUGGUAACGAGACUCCCUCCUAAGGAGAAGACCGCGGGUUCGAGUCCCGUACGGAACG [U2C C24A U26A U47C]	≤ 0.5
GUUCCGUUGGCGUAAUGGUAACGCGUCUCCCUCCUAAGGAGGAGACUGCGGGUUCGAGUCCCGUCCGGAACG [A42G A65C]	0.755
GUUCCGUUGGCGUAAUGAUAACGCGUCUCCCUCCUAAGGAGAAGAUUGCGGGUUCGAGCACCGUACGAAACG [G18A C46U U59C C60A G68A]	≤ 0.5
GUUCCGUUGGUGUGAUGGUACCGCGUCUUCCUCCUAGGGAGAAGACUGCGGGUUUGAGUCCCGUACGGAACG [C11U A14G A21C C29U A37G C55U]	≤ 0.5
GUUCCGUUGGCGUAAUGCUAACACGUCUCCCUCCUAAGGAGAAGACUGCGGGUUCGAGUCCCGUACGGAACG [G18C G23A]	≤ 0.5
GUUCCGUUGGCGUAAUGGUAACGCGUCUCCCUCCUAACGAGAAGACUGCAGGGUCGAGUCCCGUACGAAACG [G38C G50A U53G G68A]	0.597
GUUCCGUUGACGUAAUGGUAACGCGUCUCCCUCCUAAGCAGAAGACUGCGGGUUCGAGUCCCGUACGGAACG [G10A G39C]	0.763
GUUCCGUUCGUGUAAUGCUAACGCGUCUCCAUCCUAAGGAGAAGACUGCGGGUUCGAGUCCCGUACGGAACG [G9C C11U G18C C31A]	≤ 0.5
GUUCCGUUGGCGUUAUGGUAACCCGUCUCCCUCCUAAGGAGAAGACUGCGGGUUCGAGUCCCGUACGGAACG [A14U G23C]	0.508
GUUCCGUUGACGUAAUGGUAAUGCGUCUCCCUCCUAAGGAGAAGACCGCGGGUUCGAGUCCCGUACGAAACG [G10A C22U U47C G68A]	≤ 0.5
GUUCGGUUGCCGUAAUGGUAACGCGUCUCCCUCCUAAGGAGAAGACUGCGGGUUCGAGUCCCGUACGUAACG [C5G G10C G68U]	≤ 0.5

Variant	yeast fitness
GUUCCGUUGGCGUAAUGGUAAUGCGUCUCCCUCCUAAGGAGAAGACUGGGGGAUCGAGUCCCGUGCGGAACG [C22U C49G U53A A65G]	≤ 0.5
GUUCCGUUGGCGGAAUGGUAACGCGUCUCCCUCCUAAGGAGAAGACUGCGGGCUCGAGUCCCGCACGGAACG [U13G U53C U64C]	≤ 0.5
GUUACGUUGGCGUAACAGUAACGCGUCUCCUUCCUAAGGAGAAGACUGCGGGUACGAGUCCCGUACGGAACG [C4A U16C G17A C31U U54A]	≤ 0.5
GUUCCGUUGGCGUAAUCGUAACGCGUCUCCGUCCUAAGGAGCAGACUGCGGGUUCGAGUCCCGUAUGGAACG [G17C C31G A42C C66U]	≤ 0.5
GUUCCGUCGCCGUAAUGGUAACGCGUCUCCCUCCUAAGGAGAAGACUGCGGGUUCGAGUCCCGUACGGAACG [U8C G10C]	0.639
GUUCCAUUGGCGUUAUGGUAACACGUCUGCCUCCUAAGGAGAAGAAUGCGGGUUGGAGUCCCGUACGAACCG [G6A A14U G23A C29G C46A C55G G68A A70C]	≤ 0.5
GUUCCGUUCGCGUACUGGUAACGCGUCUCCCUCCUAAGGAGAAGCCUGUGGGUUCGAGUCCGGUAUGGAACG [G9C A15C A45C C49U C62G C66U]	0.591
GUUCCGUUGGCGUAAUGGUAACGCGUCUCCCUACUAAGGAGAAGAAUGCGGGUUCGAAUCCCGUACGGAGCG [C33A C46A G58A A70G]	≤ 0.5
GAUCCGUUAGCGUAAUGGUAACGCGUCUCCCUCCUAGGGAGAAGACCGCGGGUUCGAGUCCCGUCCGGAACG [U2A G9A A37G U47C A65C]	≤ 0.5
GUUCCGUUGGCGUAAUCGUAACGCGUCUCCCUCCUAAGGAGAAGACUGCGGGUUCGAGUCCCGUCCGGAACG [G17C A65C]	0.67
GUUCCGUUGGCGUAAUGGUAACGCGUCCCCCUCCUAAGGCGAAGACUGCGGGUUCGAGUCCCGUAGGGAACG [U28C A40C C66G]	0.733
GUUCCGUUGCCGUAAUGGUAACGCGUCUCCCUCCUCAGGAGAAGACUGCGGGUUUGAGUCCCGUACGGAACG [G10C A36C C55U]	≤ 0.5
GUUCCGUUGGCGUAAUGGUAACGUGUUUCCCUCCUAAGGAGAAGACUGCCGGUUCGAGUCCCGUACGGAACG [C24U C27U G50C]	≤ 0.5
GUUCCGUUGGGGUAAUGGUAACGCGCCUCCAUCCUAAGGAGAUGACUGCGGGUUCGAGUCACGUACGGAACG [C11G U26C C31A A43U C61A]	≤ 0.5
GUUCCGUUGGCGUAAUGGUAACGCGUCUCCCUCCUAAGGAGAAGACUGCGGGUUCGGGUCGAGUACGGAACG [A57G C61G C62A]	0.633
GUUCCGUUGGCGUAAUGGUAAUGCGUCUCCGUCCUUAGGAGAAGACUGCGGGUUCGAGUCCCGUACGGAACG [C22U C31G A36U]	≤ 0.5
GUUCCGUCAACGUAAUGGUAACCCGUCUUCCUCCUCAGGAGAAGACUGGGGGUUCGAGUCCCGUACGGAUCG [U8C G9A G10A G23C C29U A36C C49G A70U]	0.534
GUUCUGUUGGCGUAAUGGUAAGGCGUCUCCCUCCUAAGGAGAAGCCUGCGGGUUCGAGUCCCGUACGGAACG [C5U C22G A45C]	0.566
